Source: PubChem
Sampled rows, rich in hits. Any-hit rate of the full collection: about 4.5%.
HCV NS3 hel inh = blocks Hepatitis C virus NS3 helicase unwinding; NS3 helicase DNA unwinding, Cy5 molecular beacon fluorescence; inhibition, % at 10.9 µM; 0.56% of 290,000 active; AID 1800;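 active = inhibition above the mean of all tested compounds plus 3 SD, set per campaign, cut at about 35% in these data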;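 also: 0% = DMSO wells and 100% = thioflavine S control wells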
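Compound dosing – single dose, 10.9 µM nominal final, DMSO 0.8% final · System – NS3 helicase fragment of HCV · Buffer or medium – MOPS pH 6.5, MgCl2, DTT, Tween20, BSA · Signal – Cy5 beacon fluorescence read at start and 1 h · Also added – annealed dual-labelled DNA beacon duplex, ATP-started · Schedule – 1 h at 25 °C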
UPR XBP1 act = adaptive UPR (XBP1) activation. 0.33% of 330,000 active. CHO-XBP1 luciferase reporter, IRE1-XBP1 UPR activation, luminescence; percent of tunicamycin response, DMSO as zero. AID 463104. activation, % at 20 µM;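 active = versus positive control, 20 µM dose yields 30% or more activation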;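 also: 100% = tunicamycin at 10 µg/mL and 0% = DMSO only wells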
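Assay system: IRE1-XBP1 luciferase reporter CHO line. Input: 1000 cells/well. Buffer or medium: F12 with 10% serum. Doses: 20 µM, 1% DMSO. Times: overnight seeding at 37 °C, 6 h compound treatment at 37 °C. Technique: Steady-Glo luciferase glow luminescence, 10 min after reagent addition.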
M18AAP inhibitor = blocks P. falciparum M18 aspartyl aminopeptidase. inhibition, % at 7.35 µM. recombinant PfM18AAP, H-Glu-NHMec fluorogenic cleavage. AID 1822. 1.2% of 290,000 active;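 active = inhibition above the campaign mean inhibition over all tested compounds plus 3 SD, cut at about 28% in these data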;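 also: 0% = plate median of test compound wells and 100% = 2 mM ZnCl2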
p97 inhibitor = inhibitors of human p97 ATPase | recombinant p97 ATPase, Kinase-Glo ATP luminescence, 3 h | inhibition, % at 8 µM | AID 1481 | 0.42% of 220,000 active; in the data active = inhibition above about 15%;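 also: 0% = DMSO vehicle and 100% = wells lacking enzyme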
Target sequence (P55072 whole entry, looked up): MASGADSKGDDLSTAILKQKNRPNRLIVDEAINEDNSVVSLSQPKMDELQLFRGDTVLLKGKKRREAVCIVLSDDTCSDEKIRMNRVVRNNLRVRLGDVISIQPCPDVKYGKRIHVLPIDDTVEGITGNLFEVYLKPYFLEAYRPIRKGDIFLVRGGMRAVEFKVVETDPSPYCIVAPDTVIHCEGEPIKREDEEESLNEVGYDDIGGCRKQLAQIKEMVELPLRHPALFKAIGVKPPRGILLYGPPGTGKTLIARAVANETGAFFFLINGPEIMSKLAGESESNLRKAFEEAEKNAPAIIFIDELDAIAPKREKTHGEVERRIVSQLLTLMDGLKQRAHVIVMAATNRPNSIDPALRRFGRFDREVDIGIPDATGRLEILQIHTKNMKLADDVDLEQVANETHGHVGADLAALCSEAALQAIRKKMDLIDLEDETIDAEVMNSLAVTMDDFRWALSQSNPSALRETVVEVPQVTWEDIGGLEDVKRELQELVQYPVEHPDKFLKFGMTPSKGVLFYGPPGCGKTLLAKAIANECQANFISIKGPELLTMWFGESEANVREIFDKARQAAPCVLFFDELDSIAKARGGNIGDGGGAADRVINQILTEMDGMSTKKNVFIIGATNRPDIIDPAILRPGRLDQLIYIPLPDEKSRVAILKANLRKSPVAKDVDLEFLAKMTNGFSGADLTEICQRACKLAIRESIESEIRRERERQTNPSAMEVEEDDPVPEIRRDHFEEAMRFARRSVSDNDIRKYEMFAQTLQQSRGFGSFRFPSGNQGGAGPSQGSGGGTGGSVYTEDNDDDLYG
CHOP inhibitor = CHOP inhibition in unfolded protein response. CHO-K1 CHOP-promoter luciferase, tunicamycin-induced, 15-18 h. inhibition, % at 10 µM. 3.8% of 220,000 active. AID 2732;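 active = compounds that reduced the stress-induced luciferase reporter signal by more than about 70% of percent inhibition, limit read from the data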;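 also: 0% = tunicamycin plus vehicle and 100% = wells without tunicamycin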
UPR CHOP act = apoptotic UPR (CHOP) activation. CHO-CHOP luciferase reporter, luminescence; percent of tunicamycin response over DMSO baseline. activation, % at 10 µM. 0.34% of 330,000 active;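 active = at 10 µM dose, activation of 40% or more, normalized to positive control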;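 also: 100% = tunicamycin at 10 µg/mL and 0% = DMSO alone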
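Assay system: CHO cells with stable CHOP pathway luciferase reporter; Buffer or medium: F12 plus 10% serum; Times: 16-18 h cell attachment, then 6 h compound exposure, 37 °C; Signal: luciferase luminescence; Read-out basis: percent activation relative to tunicamycin control; Control set: tunicamycin high control, DMSO low control.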
CHOP inh conf = confirmation of CHOP induction inhibitors; shares compounds with CHOP inhibitor; CHO-CHOP promoter luciferase reporter, tunicamycin-induced, luminescence; inhibition, % at 10 µM; 45% of 2,100 active;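 active = mean of three repeat readings of reporter signal inhibition above a set limit, cut at about 70% in these data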;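 also: 0% = tunicamycin plus vehicle and 100% = wells lacking tunicamycin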
Active calls of the source: *; nt = no result given.

SMILES	HCV NS3 hel inh	UPR XBP1 act	M18AAP inhibitor	p97 inhibitor	CHOP inhibitor	UPR CHOP act	CHOP inh conf
CCOc1ccccc1NC(=O)CCSc1nc2n[nH]c(C)c2c(=N)n1-c1ccccc1Cl	-2	110*	-6	3	101*	7	10
O=C(CC1S/C(=N/N=C/c2cccs2)NC1=O)Nc1ccc(Cl)c(Cl)c1 (centres undefined)	2	0	-1	5	104*	3	57
Cc1cc(Cl)c(S(=O)(=O)N2CCN(c3cccc(C)c3C)CC2)cc1OCC(N)=O	-13	-4	-1	-2	107*	0	70
O=C1c2cccc3c([N+](=O)[O-])ccc(c23)C(=O)N1c1ccccn1	5	-8	-1	6	101*	-6	84*
N#Cc1c(NC(NC(=O)c2ccco2)C(=O)c2ccccc2)sc2c1CCCC2 (centres undefined)	7	-2	22	-2	50	1	nt
C/C(=N\N=C1\NC(=O)C(CC(=O)Nc2ccc(C)c(Cl)c2)S1)C(C)(C)C (centres undefined)	-19	-1	-4	3	106*	-2	107*
CCCn1c(N)c(C(=O)CSc2ncnc3sccc23)c(=O)n(C)c1=O	nt	1	nt	nt	nt	-1	nt
Cc1cc(=O)[nH]c(SCC(=O)Nc2ccc3c(c2)CCC3)c1C#N	nt	-2	nt	nt	nt	1	nt
CCN(CC(=O)Nc1c(F)cccc1F)C(=O)COc1ccc2c(C)cc(=O)oc2c1	0	0	-8	4	-2	0	nt
CC(C)(C)C1=NN(C(=O)c2ccccc2)C(O)(C(C)(C)C)C1 (centres undefined)	2	2	4	0	59	-1	nt
COC(=O)c1cnc(NNS(=O)(=O)c2ccc(C(F)(F)F)cc2)nc1C(F)(F)F	2	-4	27	0	25	1	nt
Nc1ccc2nc[nH]c2c1	6	5	-7	-2	3	-2	nt
CC(/C=C1\SC(=O)N(CCCC(=O)O)C1=O)=C\c1ccccc1	17	nt	1	-3	101*	nt	110*
CCOc1ccc(NC(=O)/C(C#N)=C/c2cn(CC(=O)O)c3ccccc23)cc1	34	-8	1	nt	nt	-1	nt
O=c1ccc2cc3ccoc3cc2o1	8	0	1	nt	nt	-1	nt
CC(=O)Nc1ccccc1/C=C/c1ccc2c(C)cc(C)c(O)c2n1	10	6	8	-1	97*	1	24
CCOC(=O)/C(=C\c1ccc(OC(F)F)cc1)C1=Nn2c(nnc2-c2ccc(Cl)cc2)SC1	5	nt	-4	4	107*	nt	120*
Cc1ccc(Sc2ccc(/C=N/O)cc2[N+](=O)[O-])cc1	-8	-1	6	2	101*	-2	20
O=C1C(Nc2ccccc2)=C/C(=N/S(=O)(=O)c2cccs2)c2ccccc21	6	nt	6	6	108*	nt	112*
CCSc1ccccc1C(=O)N=C1NC(=O)CC2C(=O)NCCN12 (centres undefined)	-1	-5	2	4	5	0	nt
CCOC(=O)/C=C/C(=O)OCC(=O)Nc1cccc(Cl)c1Cl	-2	-6	6	-4	-5	0	nt
Cc1cc(Cl)c(S(N)(=O)=O)cc1OCC(=O)NC1CCCCC1	3	-1	-11	nt	nt	0	nt
COc1ccc(C2CC(c3c(-c4ccccc4)c4cc(Cl)ccc4[nH]c3=O)=NN2S(C)(=O)=O)cc1OC (centres undefined)	5	5	-3	-5	108*	-3	125*
COc1ccccc1-n1ccnc(SCC(=O)NCCc2ccccc2)c1=O	nt	-1	nt	nt	nt	-1	nt
CCOc1cc(S(=O)(=O)Nc2ccccc2CC)ccc1Cl	-11	0	1	2	102*	-1	77*
SMILES	HCV NS3 hel inh	UPR XBP1 act	M18AAP inhibitor	p97 inhibitor	CHOP inhibitor	UPR CHOP act	CHOP inh conf
CCOc1ccc(NC(=S)NNC(=S)Nc2cccc(C(F)(F)F)c2)cc1	-21	-2	15	5	-6	-1	nt
Cc1sc2nc3c4ccccc4c(NCc4ccco4)nn3c(=O)c2c1C	22	-12	22	7	-33	-1	nt
CCOC(=O)C1=C(N)OC(C)=C(C#N)C1c1ccco1 (centres undefined)	-5	0	2	6	19	1	nt
Cc1cc(Nc2ccccc2)n(-c2ccccc2)n1	-2	2	4	7	30	-2	nt
Cc1ccc(/C=C(\NC(=O)c2ccc(C)cc2)c2nc(=S)[nH][nH]2)cc1	3	-3	2	6	110*	-2	4
Cc1ccc(S(=O)(=O)NCCSCc2ccccc2)cc1	-1	-2	1	-1	22	1	nt
COc1ccc(-c2oc3ccccc3c2C#CC(C)(C)O)cc1	nt	5	nt	nt	nt	1	nt
CCn1c(NN)nc2sc3c(c2c1=O)CCC3	19	-5	15	2	6	2	nt
COc1cc2c(cc1/C=C1/NC(=O)N(CC(=O)Nc3ccccc3)C1=O)OCO2	4	-1	6	8	102*	-1	21
Cc1cc(C)nc(NNS(=O)(=O)c2c(C)cc(C(C)(C)C)cc2C)n1	nt	1	nt	nt	nt	1	nt
CCOC(=O)c1c(CSc2ccccc2)oc2ccc(O)cc12	-11	8	0	3	105*	0	14
Cc1cc(C)c(S(=O)(=O)ON2C(=O)c3ccccc3C2=O)cc1C	12	2	2	14	108*	0	87*
COc1ccc2c(c1)CCc1c(C(=O)NCc3ccc(Cl)cc3)noc1-2	-1	1	-6	2	-5	1	nt
O=C(Nc1nc2ccccc2s1)C1CC(=O)N(c2ccc(Br)cc2)C1 (centres undefined)	-5	-2	2	3	96*	-1	13
COc1ccc(NS(=O)(=O)c2ccc3oc(SCc4ccc(F)cc4)nc3c2)cc1	-11	0	2	-3	96*	-1	58
COc1cc(N=c2ssnc2Cl)cc(OC)c1	1	0	20	0	106*	3	20
CCOc1cc(S(=O)(=O)Nc2ccc(CC)cc2)ccc1Cl	-4	3	-1	-8	104*	0	111*
CC(C)c1ccccc1NC(=O)Cn1c(/C=C/c2ccccc2)nc2ccccc21	-9	32*	-1	11	99*	12	101*
Cc1nnc(NC(=O)c2sc3ccccc3c2Cl)s1	3	-2	5	-1	49	1	nt
